For orientation: pA2 means a measure of antagonist potency on a negative log scale. Read a high pA2 as higher antagonist potency.

The target in experiment [1] is T1, Adrenergic receptor alpha-1 (Rattus norvegicus) (UniProt P15823+P23944+P43140). The experiment can be described thus: (§1) Tested for Alpha adrenergic receptor antagonistic activity on isolated rat vas deferens. Format: functional, tissue-based. A digest of the protocol:
(§2)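 Isolated rat vas deferens; contractions recorded isometrically with a force-displacement transducer.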

The target in experiment [2] is T2, Adrenergic receptor alpha-1 (Rattus norvegicus, UniProt P15823+P23944+P43140).
T2 sequence (P15823 whole entry): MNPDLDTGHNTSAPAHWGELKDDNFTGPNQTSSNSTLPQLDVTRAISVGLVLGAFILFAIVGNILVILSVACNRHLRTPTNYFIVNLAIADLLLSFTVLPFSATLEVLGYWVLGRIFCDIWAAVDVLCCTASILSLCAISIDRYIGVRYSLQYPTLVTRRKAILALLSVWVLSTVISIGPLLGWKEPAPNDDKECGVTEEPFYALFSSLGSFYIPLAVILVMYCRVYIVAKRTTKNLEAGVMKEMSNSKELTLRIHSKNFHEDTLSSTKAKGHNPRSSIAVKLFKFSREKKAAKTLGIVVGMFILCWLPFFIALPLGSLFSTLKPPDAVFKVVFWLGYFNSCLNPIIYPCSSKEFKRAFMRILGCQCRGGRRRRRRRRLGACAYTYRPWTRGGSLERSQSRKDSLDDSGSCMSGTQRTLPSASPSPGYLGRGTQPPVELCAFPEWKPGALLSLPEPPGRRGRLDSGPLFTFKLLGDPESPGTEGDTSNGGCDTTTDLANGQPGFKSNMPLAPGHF
T2 sequence (P23944 whole entry): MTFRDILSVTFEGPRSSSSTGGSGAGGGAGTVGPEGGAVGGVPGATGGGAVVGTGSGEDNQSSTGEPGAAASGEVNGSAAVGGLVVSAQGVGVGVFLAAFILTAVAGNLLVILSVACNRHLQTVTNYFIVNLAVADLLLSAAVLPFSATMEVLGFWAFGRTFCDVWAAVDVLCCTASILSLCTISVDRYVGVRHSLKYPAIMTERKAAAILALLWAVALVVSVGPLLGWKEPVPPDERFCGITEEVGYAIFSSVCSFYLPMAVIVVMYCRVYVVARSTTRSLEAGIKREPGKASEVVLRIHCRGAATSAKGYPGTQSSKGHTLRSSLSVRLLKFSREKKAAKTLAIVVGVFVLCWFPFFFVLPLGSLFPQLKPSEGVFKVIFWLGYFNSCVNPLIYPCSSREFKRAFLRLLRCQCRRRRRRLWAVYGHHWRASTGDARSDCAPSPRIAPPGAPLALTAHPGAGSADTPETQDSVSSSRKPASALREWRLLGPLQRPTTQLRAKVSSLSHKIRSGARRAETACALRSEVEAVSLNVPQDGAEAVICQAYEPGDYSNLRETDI
T2 sequence (P43140 whole entry): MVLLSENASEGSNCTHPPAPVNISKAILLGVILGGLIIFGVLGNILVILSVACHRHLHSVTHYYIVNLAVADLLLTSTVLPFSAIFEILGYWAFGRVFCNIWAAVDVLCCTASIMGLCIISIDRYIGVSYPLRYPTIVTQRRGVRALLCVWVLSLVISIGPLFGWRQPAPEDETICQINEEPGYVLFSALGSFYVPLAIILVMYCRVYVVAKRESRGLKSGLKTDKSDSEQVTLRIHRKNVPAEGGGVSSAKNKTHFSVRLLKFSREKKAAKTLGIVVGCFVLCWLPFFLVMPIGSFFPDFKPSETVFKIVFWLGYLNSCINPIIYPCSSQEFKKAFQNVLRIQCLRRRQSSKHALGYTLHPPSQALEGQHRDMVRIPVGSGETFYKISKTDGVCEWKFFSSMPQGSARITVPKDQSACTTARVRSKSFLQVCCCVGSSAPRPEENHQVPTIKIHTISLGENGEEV
The description is as §1. Format: functional, tissue-based. Summed up: as §2

Experiment [3] addresses T2, Adrenergic receptor alpha-1. The experiment can be described thus: (§3) Tested for alpha adrenergic receptor agonistic activity on isolated rat vas deferens. Format: functional, tissue-based. A digest of the protocol:
as §2

Experiment [4] concerns the target T1, Adrenergic receptor alpha-1 (Rattus norvegicus). The experiment is described as §3. Format: functional, tissue-based. A digest of the protocol: as §2
The target is the same in experiment [5]. The conditions noted are these: Vas deferens.
Experiment [6] has the same target. The conditions noted are these: Vas deferens. The source holds these as a separate data set.
In experiment [7] the target is T3, Adrenergic receptor beta (Homo sapiens, UniProt P08588+P07550+P13945). The conditions noted are these: Cavia porcellus.
Experiment [8] concerns the target T3, Adrenergic receptor beta. The experiment can be described thus: Inhibition of beta adrenergic receptor on isolated guinea pig atria against isoprenaline at 4E-8M. The conditions noted are these: target entry is the homologue from another species. The arrangement: species or system Cavia porcellus.

In experiment [1], `COc1ccc(OC)c(C2CN(C(C)C)CCO2)c1` (stereo not drawn) gave a pA2-pA10 of 0.19 and a pA10 of 2.95. This molecule also had a pA2 in experiment [2] of 3.14.
Molecule `CNCC(O)c1cc(OC)ccc1OC` (stereo not drawn) returned a pA2 in experiment [3] of 3.91. Also, in experiment [4], the pA10 stood at 3.16, the pD2 is 5.22 and the pD10 turned out to be 6.07.
`COc1ccc(OC)c(C(O)CN)c1` (stereo not drawn) [DESGLYMIDODRINE]: in experiment [1], the pA2-pA10 was 0.74 and the pA10 was found to be 3.3. Besides, the pD10 in experiment [5] worked out at 6. In addition, in experiment [6], the pD2 came out at 5.15. In addition, the pA2 in experiment [2] came out at 4.04.
In experiment [1], `COc1ccc(OC)c(C2OCCNC2C)c1` (stereo not drawn) gave a pA2-pA10 of 0.27 and a pA10 of 3.2. The molecule also yielded a pA2 in experiment [2] of 3.48.
`COc1ccc(OC)c(C(O)CNC(C)C)c1` (stereo not drawn) yielded a pA2-pA10 in experiment [1] of 0.26. Besides, the pA10 in experiment [1] was determined as 2.48; on Adrenergic receptor beta [7] it was 4.08. Besides, the pA2 on Adrenergic receptor beta [8] is 4.77.
In experiment [1], `COc1ccc(OC)c(C2CN(C)CCO2)c1` (stereo not drawn) displayed a pA2-pA10 of 0.76 and a pA10 of 2.85. In experiment [2], the pA2 was 3.61.
`Cc1ccc(N(CC2=NCCN2)c2cccc(O)c2)cc1` yielded a pA10 in experiment [4] of 6.02.
`COc1ccc(OC)c(C(O)C(C)N)c1` (stereo not drawn) registered a pD10 in experiment [5] of 5.61. Moreover, the pD2 in experiment [6] is 4.42.
Regarding `COc1ccc(OC)c(C2CNCCO2)c1` (stereo not drawn), in experiment [1], the pA2-pA10 was found to be 0.45 and the pA10 was 2.95. The molecule further displayed a pA2 in experiment [2] of 3.4.

For the origin of these results see ChEMBL document CHEMBL1122331, “Conformational effects on the activity of drugs. 10. Synthesis, conformation, and pharmacological properties of 1-(2,5-dimethoxyphenyl)-2-aminoethanols and their morpholine analogues” (J Med Chem, 1983).
